Data taken from ChEMBL document CHEMBL1152649, “Synthesis, cytotoxicity and human telomerase inhibition activities of a series of 1,2-heteroannelated anthraquinones and anthra[1,2-d]imidazole-6,11-dione homologues” (2009).

Legend:
[1] = Cytotoxicity against human H1299 cells at 100 uM after 48 hrs by MTT assay; format: functional; details: NCI-H1299, 48 h
Procedure, shortened: (§1)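 H1299 non-small cell lung cancer cells were grown in RPMI 1640 with 10% FBS, penicillin and streptomycin at 37 °C under 5% CO2. About 2 × 10³ cells per well were seeded and left 24 h. Compounds were dissolved fresh in DMSO, diluted into complete medium and applied for 48 h. MTT was then added for 4 h at 37 °C, followed by lysis buffer (20% SDS, 50% DMF) for 16 h, and absorbance was read at 550 nm.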

[2] = Cytotoxicity against human H1299 cells at 10 uM after 48 hrs by MTT assay; format: functional; details: NCI-H1299, 48 h; procedure, shortened: as §1
NCI/ADR-RES = test: Antiproliferative activity against human NCI/ADR-RES cells assessed as cell growth at 10 uM; format: functional; details: read-out: Activity
Procedure, shortened: (§2)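 NCI 60 cell line panel, single-dose screen (10^-5 M) run by the developmental therapeutics program protocol. Results are given as growth percent of treated cells relative to untreated control cells for each line.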

SK-MEL-5 = test: Antiproliferative activity against human SK-MEL-5 cells assessed as cell growth at 10 uM; format: functional; details: read-out: Activity; procedure, shortened: as §2
MCF7 = test: Antiproliferative activity against human MCF7 cells assessed as cell growth at 10 uM; format: functional; details: read-out: Activity; procedure, shortened: as §2
SW-620 = test: Antiproliferative activity against human SW620 cells assessed as cell growth at 10 uM; format: functional; details: read-out: Activity
Procedure, shortened: (§3)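 NCI 60 cell line panel, single dose (10^-5 M), run per the Developmental Therapeutics Program protocol (one dose mean graph). Each result is the growth percentage of treated cells relative to untreated control cells.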

Malme-3M = test: Antiproliferative activity against human MALME-3M cells assessed as cell growth at 10 uM; format: functional; details: read-out: Activity; procedure, shortened: as §2
786-0 = test: Antiproliferative activity against human 786-0 cells assessed as cell growth at 10 uM; format: functional; details: read-out: Activity; procedure, shortened: as §2
PC-3 = test: Antiproliferative activity against human PC3 cells assessed as cell growth at 10 uM; format: functional; details: read-out: Activity; procedure, shortened: as §2
SF-295 = test: Antiproliferative activity against human SF295 cells assessed as cell growth at 10 uM; format: functional; details: read-out: Activity; procedure, shortened: as §2
HCC 2998 = test: Antiproliferative activity against human HCC2998 cells assessed as cell growth at 10 uM; format: functional; details: read-out: Activity; procedure, shortened: as §2
TK-10 = test: Antiproliferative activity against human TK10 cells assessed as cell growth at 10 uM; format: functional; details: read-out: Activity; procedure, shortened: as §3
CAKI-1 = test: Antiproliferative activity against human Caki1 cells assessed as cell growth at 10 uM; format: functional; details: read-out: Activity; procedure, shortened: as §2
CCRF-CEM = test: Antiproliferative activity against human CCRF-CEM cells assessed as cell growth at 10 uM; format: functional; details: read-out: Activity; procedure, shortened: as §2
[3] = target: Telomerase reverse transcriptase (Homo sapiens) (UniProt O14746); test: Inhibition of TERT in human H1299 cells assessed as residual transcriptional activity at 10 uM after 24 hrs by SEAP reporter gene assay; values are per cent of control
Sequence of Telomerase reverse transcriptase (Homo sapiens) (O14746 whole entry): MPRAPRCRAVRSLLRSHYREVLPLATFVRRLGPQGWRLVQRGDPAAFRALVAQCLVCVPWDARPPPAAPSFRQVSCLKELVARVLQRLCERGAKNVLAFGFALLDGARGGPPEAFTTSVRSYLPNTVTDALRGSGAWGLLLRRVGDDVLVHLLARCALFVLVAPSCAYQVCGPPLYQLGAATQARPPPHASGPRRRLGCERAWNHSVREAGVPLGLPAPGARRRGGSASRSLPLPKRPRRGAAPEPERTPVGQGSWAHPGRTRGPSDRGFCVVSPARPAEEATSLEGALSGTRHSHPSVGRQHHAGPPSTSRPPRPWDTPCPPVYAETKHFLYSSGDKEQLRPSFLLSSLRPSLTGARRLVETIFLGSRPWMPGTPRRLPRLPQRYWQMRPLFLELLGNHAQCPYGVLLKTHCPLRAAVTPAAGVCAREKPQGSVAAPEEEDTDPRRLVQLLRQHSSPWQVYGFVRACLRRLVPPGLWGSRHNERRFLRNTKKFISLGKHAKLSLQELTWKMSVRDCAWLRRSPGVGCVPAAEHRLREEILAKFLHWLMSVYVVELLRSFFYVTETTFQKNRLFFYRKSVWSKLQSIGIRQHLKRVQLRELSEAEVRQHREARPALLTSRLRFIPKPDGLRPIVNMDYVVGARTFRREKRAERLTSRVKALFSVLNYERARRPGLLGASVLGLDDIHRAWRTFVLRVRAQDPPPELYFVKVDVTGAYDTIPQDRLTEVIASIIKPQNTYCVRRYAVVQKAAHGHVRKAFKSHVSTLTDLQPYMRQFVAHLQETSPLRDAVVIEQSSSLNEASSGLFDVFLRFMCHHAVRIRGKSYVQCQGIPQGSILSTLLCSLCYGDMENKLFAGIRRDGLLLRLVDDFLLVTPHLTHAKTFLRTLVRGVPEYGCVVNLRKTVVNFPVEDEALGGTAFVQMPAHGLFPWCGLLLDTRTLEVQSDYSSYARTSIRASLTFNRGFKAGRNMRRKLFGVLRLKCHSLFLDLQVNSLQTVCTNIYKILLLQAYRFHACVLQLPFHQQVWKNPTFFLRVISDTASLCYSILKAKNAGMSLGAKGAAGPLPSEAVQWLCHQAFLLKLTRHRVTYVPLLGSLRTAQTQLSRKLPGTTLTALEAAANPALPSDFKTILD

MOLT-4 = test: Antiproliferative activity against human MOLT4 cells assessed as cell growth at 10 uM; format: functional; details: read-out: Activity; procedure, shortened: as §2
U-251 = test: Antiproliferative activity against human U251 cells assessed as cell growth at 10 uM; format: functional; details: read-out: Activity; procedure, shortened: as §3
A498 = test: Antiproliferative activity against human A498 cells assessed as cell growth at 10 uM; format: functional; details: read-out: Activity; procedure, shortened: as §2
SK-MEL-28 = test: Antiproliferative activity against human SK-MEL-28 cells assessed as cell growth at 10 uM; format: functional; details: read-out: Activity; procedure, shortened: as §2
NCI-H460 = test: Antiproliferative activity against human NCI-H460 cells assessed as cell growth at 10 uM; format: functional; details: read-out: Activity; procedure, shortened: as §2
M14 = test: Antiproliferative activity against human M14 cells assessed as cell growth at 10 uM; format: functional; details: read-out: Activity; procedure, shortened: as §2
MDA-MB-435 = test: Antiproliferative activity against human MDA-MB-435 cells assessed as cell growth at 10 uM; format: functional; details: read-out: Activity; procedure, shortened: as §2
NCI-H322M = test: Antiproliferative activity against human NCI-H322M cells assessed as cell growth at 10 uM; format: functional; details: read-out: Activity; procedure, shortened: as §2
HCT-116 = test: Antiproliferative activity against human HCT116 cells assessed as cell growth at 10 uM; format: functional; details: read-out: Activity; procedure, shortened: as §2
HOP-92 = test: Antiproliferative activity against human HOP92 cells assessed as cell growth at 10 uM; format: functional; details: read-out: Activity; procedure, shortened: as §2
A549 = test: Antiproliferative activity against human A549 cells assessed as cell growth at 10 uM; format: functional; details: read-out: Activity; procedure, shortened: as §2
MDA-MB-231 = test: Antiproliferative activity against human MDA-MB-231 cells assessed as cell growth at 10 uM; format: functional; details: read-out: Activity; procedure, shortened: as §2
UO-31 = test: Antiproliferative activity against human UO31 cells assessed as cell growth at 10 uM; format: functional; details: read-out: Activity; procedure, shortened: as §3
[4] = Antiproliferative activity against human Hs 578T cells assessed as cell growth at 10 uM; format: functional; details: read-out: Activity; procedure, shortened: as §2
LOX IMVI = test: Antiproliferative activity against human LOXIMVI cells assessed as cell growth at 10 uM; format: functional; details: read-out: Activity; procedure, shortened: as §2
ACHN = test: Antiproliferative activity against human ACHN cells assessed as cell growth at 10 uM; format: functional; details: read-out: Activity; procedure, shortened: as §2
HL-60(TB) = test: Antiproliferative activity against human HL-60(TB) cells assessed as cell growth at 10 uM; format: functional; details: read-out: Activity
Procedure, shortened: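 NCI Developmental Therapeutics Program 60-cell-line one-dose screen at 10^-5 M. Readout is growth percentage of treated cells relative to untreated control cells.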

UACC-62 = test: Antiproliferative activity against human UACC62 cells assessed as cell growth at 10 uM; format: functional; details: read-out: Activity; procedure, shortened: as §3
[5] = target: Telomerase reverse transcriptase (Homo sapiens) (UniProt O14746); test: Inhibition of TERT in human H1299 cells assessed as residual transcriptional activity at 100 uM after 24 hrs by SEAP reporter gene assay; values are per cent of control
HCT-15 = test: Antiproliferative activity against human HCT15 cells assessed as cell growth at 10 uM; format: functional; details: read-out: Activity; procedure, shortened: as §2
OVCAR-4 = test: Antiproliferative activity against human OVCAR4 cells assessed as cell growth at 10 uM; format: functional; details: read-out: Activity; procedure, shortened: as §2
T47D = test: Antiproliferative activity against human T47D cells assessed as cell growth at 10 uM; format: functional; details: read-out: Activity; procedure, shortened: as §3
OVCAR-3 = test: Antiproliferative activity against human OVCAR-3 cells assessed as cell growth at 10 uM; format: functional; details: read-out: Activity; procedure, shortened: as §2
NCI-H522 = test: Antiproliferative activity against human NCI-H522 cells assessed as cell growth at 10 uM; format: functional; details: read-out: Activity; procedure, shortened: as §2
SK-OV-3 = test: Antiproliferative activity against human SKOV3 cells assessed as cell growth at 10 uM; format: functional; details: read-out: Activity; procedure, shortened: as §2
EKVX = test: Antiproliferative activity against human EKVX cells assessed as cell growth at 10 uM; format: functional; details: read-out: Activity; procedure, shortened: as §2
HT-29 = test: Antiproliferative activity against human HT-29 cells assessed as cell growth at 10 uM; format: functional; details: read-out: Activity; procedure, shortened: as §2
SF-268 = test: Antiproliferative activity against human SF268 cells assessed as cell growth at 10 uM; format: functional; details: read-out: Activity; procedure, shortened: as §2
NCI-H23 = test: Antiproliferative activity against human NCI-H23 cells assessed as cell growth at 10 uM; format: functional; details: read-out: Activity; procedure, shortened: as §2
SNB-75 = test: Antiproliferative activity against human SNB75 cells assessed as cell growth at 10 uM; format: functional; details: read-out: Activity; procedure, shortened: as §3
OVCAR-8 = test: Antiproliferative activity against human OVCAR8 cells assessed as cell growth at 10 uM; format: functional; details: read-out: Activity; procedure, shortened: as §2
SR = test: Antiproliferative activity against human SR cells assessed as cell growth at 10 uM; format: functional; details: read-out: Activity; procedure, shortened: as §3

## COc1cc(-c2nc3ccc4c(c3[nH]2)C(=O)c2ccccc2C4=O)ccc1O
[1]
  viability at 100 µM: 38%
[2]
  viability at 10 µM: 70%
NCI/ADR-RES
  growth at 10 µM: 103%
SK-MEL-5
  growth at 10 µM: 88.1%
MCF7
  growth at 10 µM: 57.5%
SW-620
  growth at 10 µM: 102%
Malme-3M
  growth at 10 µM: 107%
786-0
  growth at 10 µM: 109%
PC-3
  growth at 10 µM: 88.1%
SF-295
  growth at 10 µM: 127%
HCC 2998
  growth at 10 µM: 103%
TK-10
  growth at 10 µM: 174%
CAKI-1
  growth at 10 µM: 134%
CCRF-CEM
  growth at 10 µM: 94.7%
[3]
  residual activity: 50%
MOLT-4
  growth at 10 µM: 96.4%
U-251
  growth at 10 µM: 103%
A498
  growth at 10 µM: 122%
SK-MEL-28
  growth at 10 µM: 132%
NCI-H460
  growth at 10 µM: 90.1%
M14
  growth at 10 µM: 114%
MDA-MB-435
  growth at 10 µM: 103%
NCI-H322M
  growth at 10 µM: 107%
HCT-116
  growth at 10 µM: 90.4%
HOP-92
  growth at 10 µM: 120%
A549
  growth at 10 µM: 97.9%
MDA-MB-231
  growth at 10 µM: 87.9%
UO-31
  growth at 10 µM: 80.7%
[4]
  growth at 10 µM: 167%
LOX IMVI
  growth at 10 µM: 109%
ACHN
  growth at 10 µM: 100%
HL-60(TB)
  growth at 10 µM: 123%
UACC-62
  growth at 10 µM: 92.2%
[5]
  residual activity: 8%
HCT-15
  growth at 10 µM: 103%
OVCAR-4
  growth at 10 µM: 83%
T47D
  growth at 10 µM: 83.9%
OVCAR-3
  growth at 10 µM: 125%
NCI-H522
  growth at 10 µM: 71.5%
SK-OV-3
  growth at 10 µM: 113%
EKVX
  growth at 10 µM: 89.1%
HT-29
  growth at 10 µM: 101%
SF-268
  growth at 10 µM: 107%
NCI-H23
  growth at 10 µM: 103%
SNB-75
  growth at 10 µM: 86%
OVCAR-8
  growth at 10 µM: 93.4%
SR
  growth at 10 µM: 73.9%
